Inhibition data for 3 compounds are collected here from ChEMBL document CHEMBL4118021, “Studies of TAK1-centered polypharmacology with novel covalent TAK1 inhibitors” (Bioorg Med Chem, 2017).

Type in all cases: cell-based
Test [1] deals with T1, Serine/threonine-protein kinase Nek9 (Homo sapiens) (UniProt Q8TD19).
T1 sequence (whole entry): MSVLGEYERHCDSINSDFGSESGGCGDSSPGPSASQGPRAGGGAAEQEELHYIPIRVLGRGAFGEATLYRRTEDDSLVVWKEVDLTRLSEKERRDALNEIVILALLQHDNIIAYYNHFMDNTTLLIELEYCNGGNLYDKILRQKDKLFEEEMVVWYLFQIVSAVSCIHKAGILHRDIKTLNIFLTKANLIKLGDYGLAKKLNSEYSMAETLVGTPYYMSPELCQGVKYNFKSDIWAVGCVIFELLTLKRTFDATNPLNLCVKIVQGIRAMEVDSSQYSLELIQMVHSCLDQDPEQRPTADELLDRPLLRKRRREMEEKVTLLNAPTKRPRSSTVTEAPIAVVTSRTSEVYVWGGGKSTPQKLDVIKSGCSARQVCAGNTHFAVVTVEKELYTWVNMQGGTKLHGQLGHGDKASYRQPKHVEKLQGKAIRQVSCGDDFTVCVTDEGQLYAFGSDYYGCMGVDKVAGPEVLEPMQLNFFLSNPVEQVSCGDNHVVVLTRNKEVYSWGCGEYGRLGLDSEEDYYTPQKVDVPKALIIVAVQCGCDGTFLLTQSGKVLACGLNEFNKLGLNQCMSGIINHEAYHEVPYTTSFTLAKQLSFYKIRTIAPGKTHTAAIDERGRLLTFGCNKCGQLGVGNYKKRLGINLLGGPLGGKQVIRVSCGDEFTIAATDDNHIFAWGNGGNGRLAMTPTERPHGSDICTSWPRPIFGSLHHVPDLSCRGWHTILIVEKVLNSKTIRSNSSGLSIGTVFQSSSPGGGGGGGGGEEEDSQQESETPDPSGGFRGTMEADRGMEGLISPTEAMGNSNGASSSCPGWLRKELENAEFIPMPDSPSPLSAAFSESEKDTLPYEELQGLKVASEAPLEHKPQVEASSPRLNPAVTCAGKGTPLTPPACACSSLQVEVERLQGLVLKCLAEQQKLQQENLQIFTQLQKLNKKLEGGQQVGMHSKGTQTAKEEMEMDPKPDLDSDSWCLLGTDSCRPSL
Kind of test: Inhibition of NEK9 in human SKCO1 cells at 1 uM after 4 hrs using biotin labeled DIKTLNIFLTK probe by mass-spectrometric analysis relative to control. The essentials:
(§1)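 Live SK-CO-1 cells exposed to compound at 1 μM or DMSO for 4 h (KiNativ). Lysates then labeled with lysine-reactive ATP/ADP-biotin probe, and probe-labeled kinase peptides quantified by mass spectrometry. Percent inhibition of probe-dependent recovery calculated relative to DMSO-treated cells.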

The target in test [2] is Cyclin-dependent kinase 15 (Homo sapiens) (UniProt Q96Q40). Kind of test: Inhibition of PFTAIRE2 in human SKCO1 cells at 1 uM after 4 hrs using biotin labeled DLKPQNLLISHLGELK probe by mass-spectrometric analysis relative to control. The essentials: as §1
Test [3] has as its target Serine/threonine-protein kinase Nek4 (Homo sapiens) (UniProt P51957). The test can be described thus: Inhibition of NEK4 in human SKCO1 cells at 1 uM after 4 hrs using biotin labeled DLKTQNVFLTR probe by mass-spectrometric analysis relative to control. The method in brief:
as §1

Test [4] deals with Cyclin-dependent kinase 2 (Homo sapiens) (UniProt P24941). Kind of test: Inhibition of CDK2 in human SKCO1 cells at 1 uM after 4 hrs using biotin labeled DLKPQNLLINTEGAIK probe by mass-spectrometric analysis relative to control.
Test [5] addresses Serine/threonine-protein kinase PLK1 (Homo sapiens) (UniProt P53350). Kind of test: Inhibition of PLK1 in human SKCO1 cells at 1 uM after 4 hrs using biotin labeled CFEISDADTKEVFAGKIVPK probe by mass-spectrometric analysis relative to control. The method in brief: as §1
The target in test [6] is Interleukin-1 receptor-associated kinase 1 (Homo sapiens) (UniProt P51617). The test can be described thus: Inhibition of IRAK1 in human SKCO1 cells at 1 uM after 4 hrs using biotin labeled AIQFLHQDSPSLIHGDIKSSNVLLDER probe by mass-spectrometric analysis relative to control.
Test [7] concerns the target T2, EKC/KEOPS complex subunit TP53RK (Homo sapiens) (UniProt Q96S44).
T2 sequence (whole entry): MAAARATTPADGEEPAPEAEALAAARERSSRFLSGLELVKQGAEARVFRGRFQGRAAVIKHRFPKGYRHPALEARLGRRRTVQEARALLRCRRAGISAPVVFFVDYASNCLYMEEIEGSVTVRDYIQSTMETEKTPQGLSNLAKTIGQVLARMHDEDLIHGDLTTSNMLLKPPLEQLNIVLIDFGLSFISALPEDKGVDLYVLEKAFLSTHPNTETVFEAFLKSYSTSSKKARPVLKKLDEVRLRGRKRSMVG
Kind of test: Inhibition of PRPK in human SKCO1 cells at 1 uM after 4 hrs using biotin labeled FLSGLELVKQGAEAR probe by mass-spectrometric analysis relative to control. The method in brief:
as §1

In test [8] the target is Dual specificity mitogen-activated protein kinase kinase 1 (Homo sapiens) (UniProt Q02750). Kind of test: Inhibition of MAP2K1 in human SKCO1 cells at 1 uM after 4 hrs using biotin labeled IMHRDVKPSNILVNSR probe by mass-spectrometric analysis relative to control. The essentials: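 Live SK-CO-1 cells treated 4 h at 1 μM (DMSO control); cells lysed and lysates labeled with lysine-reactive ATP/ADP-biotin probe (KiNativ); probe-labeled kinase peptides quantified by mass spectrometry; inhibition expressed as percent reduction in probe-dependent recovery versus DMSO-treated cells.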

Test [9] concerns the target Epidermal growth factor receptor (Homo sapiens) (UniProt P00533). Kind of test: Inhibition of EGFR in human SKCO1 cells at 1 uM after 4 hrs using biotin labeled LLGAEEKEYHAEGGKVPIK probe by mass-spectrometric analysis relative to control.
Test [10] has as its target Serine/threonine-protein kinase MARK2 (Homo sapiens) (UniProt Q7KZI7). Kind of test: Inhibition of MARK2 in human SKCO1 cells at 1 uM after 4 hrs using biotin labeled EVAVKIIDKTQLNSSSLQK probe by mass-spectrometric analysis relative to control.

Serine/threonine-protein kinase Nek4 (Homo sapiens), sequence (P51957 whole entry, looked up): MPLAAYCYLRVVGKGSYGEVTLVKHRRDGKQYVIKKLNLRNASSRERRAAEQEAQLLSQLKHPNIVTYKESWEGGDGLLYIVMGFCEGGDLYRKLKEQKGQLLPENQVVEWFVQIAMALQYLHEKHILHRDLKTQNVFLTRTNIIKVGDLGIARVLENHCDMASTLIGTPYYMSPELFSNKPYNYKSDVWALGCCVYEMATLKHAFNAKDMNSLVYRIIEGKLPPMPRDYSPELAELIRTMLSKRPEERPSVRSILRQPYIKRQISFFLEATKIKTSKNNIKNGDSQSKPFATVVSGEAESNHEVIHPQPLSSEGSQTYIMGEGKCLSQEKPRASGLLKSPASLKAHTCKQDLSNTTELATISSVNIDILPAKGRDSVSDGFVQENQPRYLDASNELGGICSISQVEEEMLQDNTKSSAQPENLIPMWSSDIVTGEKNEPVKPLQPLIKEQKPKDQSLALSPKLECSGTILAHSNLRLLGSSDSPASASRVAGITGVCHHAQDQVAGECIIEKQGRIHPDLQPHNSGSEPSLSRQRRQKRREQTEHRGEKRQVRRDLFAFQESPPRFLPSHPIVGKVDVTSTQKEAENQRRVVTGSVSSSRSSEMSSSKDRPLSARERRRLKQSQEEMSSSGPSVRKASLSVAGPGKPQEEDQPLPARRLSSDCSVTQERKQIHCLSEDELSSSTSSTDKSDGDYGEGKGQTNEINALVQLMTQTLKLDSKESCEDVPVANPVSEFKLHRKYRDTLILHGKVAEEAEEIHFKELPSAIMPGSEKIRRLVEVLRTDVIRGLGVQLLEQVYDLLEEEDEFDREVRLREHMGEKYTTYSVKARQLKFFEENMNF
Dual specificity mitogen-activated protein kinase kinase 1 (Homo sapiens), sequence (Q02750 whole entry): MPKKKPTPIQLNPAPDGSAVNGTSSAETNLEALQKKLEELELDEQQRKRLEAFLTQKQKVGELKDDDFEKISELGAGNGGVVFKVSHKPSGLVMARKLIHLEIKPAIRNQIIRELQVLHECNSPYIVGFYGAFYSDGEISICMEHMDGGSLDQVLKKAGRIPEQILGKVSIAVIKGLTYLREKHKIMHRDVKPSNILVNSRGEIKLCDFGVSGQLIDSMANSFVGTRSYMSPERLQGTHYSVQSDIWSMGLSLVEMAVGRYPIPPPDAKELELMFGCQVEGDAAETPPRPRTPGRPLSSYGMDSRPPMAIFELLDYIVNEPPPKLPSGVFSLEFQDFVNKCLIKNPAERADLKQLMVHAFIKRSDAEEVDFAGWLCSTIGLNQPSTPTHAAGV
Epidermal growth factor receptor (Homo sapiens), sequence (P00533 whole entry): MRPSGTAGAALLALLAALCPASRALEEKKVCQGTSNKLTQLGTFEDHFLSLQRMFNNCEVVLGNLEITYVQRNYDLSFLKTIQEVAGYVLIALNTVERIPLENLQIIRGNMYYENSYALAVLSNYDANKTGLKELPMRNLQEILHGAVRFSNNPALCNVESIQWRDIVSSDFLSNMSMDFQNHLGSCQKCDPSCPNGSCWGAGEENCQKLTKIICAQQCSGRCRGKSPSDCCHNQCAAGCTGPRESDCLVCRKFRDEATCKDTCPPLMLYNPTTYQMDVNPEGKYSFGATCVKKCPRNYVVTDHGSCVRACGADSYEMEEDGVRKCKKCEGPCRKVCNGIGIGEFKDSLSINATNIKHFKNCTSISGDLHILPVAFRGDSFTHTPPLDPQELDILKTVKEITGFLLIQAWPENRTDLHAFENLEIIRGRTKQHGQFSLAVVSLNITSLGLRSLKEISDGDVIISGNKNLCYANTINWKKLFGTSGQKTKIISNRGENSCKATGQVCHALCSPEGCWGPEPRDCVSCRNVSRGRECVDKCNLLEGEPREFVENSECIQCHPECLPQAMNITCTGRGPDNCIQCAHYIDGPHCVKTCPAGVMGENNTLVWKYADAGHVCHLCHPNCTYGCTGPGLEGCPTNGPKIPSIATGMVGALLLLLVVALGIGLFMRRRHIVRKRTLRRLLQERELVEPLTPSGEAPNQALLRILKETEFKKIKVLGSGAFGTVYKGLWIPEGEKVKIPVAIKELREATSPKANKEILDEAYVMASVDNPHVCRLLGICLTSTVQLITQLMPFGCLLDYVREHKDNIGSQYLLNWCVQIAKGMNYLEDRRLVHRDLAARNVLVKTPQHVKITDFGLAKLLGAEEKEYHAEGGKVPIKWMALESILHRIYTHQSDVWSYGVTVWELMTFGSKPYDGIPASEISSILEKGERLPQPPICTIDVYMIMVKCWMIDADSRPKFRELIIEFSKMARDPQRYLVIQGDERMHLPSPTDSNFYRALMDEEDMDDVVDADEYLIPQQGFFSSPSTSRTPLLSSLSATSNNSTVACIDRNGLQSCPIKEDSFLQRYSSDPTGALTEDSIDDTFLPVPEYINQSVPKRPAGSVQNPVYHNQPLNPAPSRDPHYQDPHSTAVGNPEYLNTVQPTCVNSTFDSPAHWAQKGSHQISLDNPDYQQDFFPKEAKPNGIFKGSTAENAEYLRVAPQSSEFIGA
Serine/threonine-protein kinase PLK1 (Homo sapiens), sequence (P53350 whole entry): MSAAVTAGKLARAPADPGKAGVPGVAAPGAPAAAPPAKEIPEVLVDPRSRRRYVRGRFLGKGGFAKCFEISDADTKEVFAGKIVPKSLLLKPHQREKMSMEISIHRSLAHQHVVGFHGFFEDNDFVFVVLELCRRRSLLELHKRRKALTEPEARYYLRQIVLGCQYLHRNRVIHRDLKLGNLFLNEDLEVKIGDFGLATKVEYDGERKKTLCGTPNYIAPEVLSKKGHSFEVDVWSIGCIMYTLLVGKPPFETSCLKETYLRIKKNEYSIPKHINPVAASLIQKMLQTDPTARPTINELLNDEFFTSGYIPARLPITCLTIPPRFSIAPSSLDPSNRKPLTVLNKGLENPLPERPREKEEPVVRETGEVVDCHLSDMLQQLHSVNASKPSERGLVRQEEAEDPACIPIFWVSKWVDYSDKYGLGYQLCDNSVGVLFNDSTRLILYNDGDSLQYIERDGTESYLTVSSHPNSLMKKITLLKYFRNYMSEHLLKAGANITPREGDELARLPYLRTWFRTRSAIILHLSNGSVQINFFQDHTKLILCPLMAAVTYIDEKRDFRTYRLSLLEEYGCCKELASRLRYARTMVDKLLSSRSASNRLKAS
Interleukin-1 receptor-associated kinase 1 (Homo sapiens), sequence (P51617 whole entry, looked up): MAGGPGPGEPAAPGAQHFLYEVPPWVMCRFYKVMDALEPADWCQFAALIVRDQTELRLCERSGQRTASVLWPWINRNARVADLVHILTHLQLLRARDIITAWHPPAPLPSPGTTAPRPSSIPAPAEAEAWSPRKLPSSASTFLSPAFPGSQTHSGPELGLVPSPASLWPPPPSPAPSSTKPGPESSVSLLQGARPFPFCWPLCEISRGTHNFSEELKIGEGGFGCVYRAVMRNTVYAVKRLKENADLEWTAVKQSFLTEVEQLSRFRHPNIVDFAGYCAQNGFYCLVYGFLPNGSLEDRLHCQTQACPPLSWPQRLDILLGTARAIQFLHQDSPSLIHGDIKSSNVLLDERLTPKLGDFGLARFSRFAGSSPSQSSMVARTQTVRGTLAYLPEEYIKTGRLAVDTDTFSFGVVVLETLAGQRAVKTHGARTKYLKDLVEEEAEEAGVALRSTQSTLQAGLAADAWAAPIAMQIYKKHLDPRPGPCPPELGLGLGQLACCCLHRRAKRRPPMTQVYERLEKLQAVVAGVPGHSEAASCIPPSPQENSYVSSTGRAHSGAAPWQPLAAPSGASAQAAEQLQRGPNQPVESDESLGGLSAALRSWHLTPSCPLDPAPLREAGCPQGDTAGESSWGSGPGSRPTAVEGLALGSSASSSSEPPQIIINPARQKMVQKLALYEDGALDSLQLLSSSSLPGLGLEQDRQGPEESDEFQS
Cyclin-dependent kinase 15 (Homo sapiens), sequence (Q96Q40 whole entry): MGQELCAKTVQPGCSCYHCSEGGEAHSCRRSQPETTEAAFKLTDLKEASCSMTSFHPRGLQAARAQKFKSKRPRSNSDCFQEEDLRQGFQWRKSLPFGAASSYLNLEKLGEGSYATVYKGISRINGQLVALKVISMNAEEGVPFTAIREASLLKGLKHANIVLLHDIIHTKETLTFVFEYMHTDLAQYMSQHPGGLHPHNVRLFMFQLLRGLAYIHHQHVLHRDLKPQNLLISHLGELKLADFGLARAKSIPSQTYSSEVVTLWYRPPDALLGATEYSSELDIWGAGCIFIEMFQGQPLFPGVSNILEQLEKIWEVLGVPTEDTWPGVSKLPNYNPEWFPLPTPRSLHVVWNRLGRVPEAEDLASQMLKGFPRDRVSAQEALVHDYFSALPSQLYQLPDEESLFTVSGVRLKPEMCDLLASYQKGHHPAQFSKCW
Serine/threonine-protein kinase MARK2 (Homo sapiens), sequence (Q7KZI7 whole entry): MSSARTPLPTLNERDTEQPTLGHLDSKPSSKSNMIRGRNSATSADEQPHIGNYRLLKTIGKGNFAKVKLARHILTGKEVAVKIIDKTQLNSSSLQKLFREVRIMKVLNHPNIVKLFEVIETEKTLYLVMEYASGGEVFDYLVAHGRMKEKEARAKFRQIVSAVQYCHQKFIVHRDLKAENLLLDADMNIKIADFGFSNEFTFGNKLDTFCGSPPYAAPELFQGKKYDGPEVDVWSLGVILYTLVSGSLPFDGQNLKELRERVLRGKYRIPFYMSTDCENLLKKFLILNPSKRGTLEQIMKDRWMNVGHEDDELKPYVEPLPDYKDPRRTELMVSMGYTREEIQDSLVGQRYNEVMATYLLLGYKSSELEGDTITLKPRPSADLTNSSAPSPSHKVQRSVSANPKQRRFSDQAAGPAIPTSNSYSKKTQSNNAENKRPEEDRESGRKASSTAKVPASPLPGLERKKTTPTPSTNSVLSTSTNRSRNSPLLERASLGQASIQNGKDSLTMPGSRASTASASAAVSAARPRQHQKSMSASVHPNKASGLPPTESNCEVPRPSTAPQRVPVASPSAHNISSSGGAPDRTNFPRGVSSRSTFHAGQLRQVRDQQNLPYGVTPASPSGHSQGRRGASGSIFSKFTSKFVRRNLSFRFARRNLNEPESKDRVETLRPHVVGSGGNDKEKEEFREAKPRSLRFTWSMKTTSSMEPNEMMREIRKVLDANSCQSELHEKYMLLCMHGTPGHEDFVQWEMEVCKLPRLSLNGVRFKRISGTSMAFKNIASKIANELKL

As for `C=CC(=O)Nc1ccccc1Nc1nc(Nc2ccc(N3CCN(C)CC3)cc2)ncc1Cl`, the inhibition amounted to 3.2% in test [1]; 41.5% in [2]; 23.8% in [3]; 18.7% in test [4]; 54.6% in test [5]; 38.2% in test [6]. The inhibition came out at 42.1% in test [7], 60% in [8], 47.6% in test [9] and 2.5% in [10].
Take `COc1cc(O)c2c(c1)/C=C/C[C@H](O)[C@H](O)C(=O)/C=C\C[C@H](C)OC2=O`: the inhibition in test [1] is 24.7%; in test [2], 31.8%; in [3] it was 18.9%; in [4] it was 30%; in [5], 61.5%; in [6] it was -6%. For the same compound, the inhibition is 46.7% in test [7], 89.4% in [8], 14.5% in [9] and -8.1% in [10].
With `C=CC(=O)Nc1ccccc1Oc1nc(Nc2cnn(CCOC)c2)ncc1Cl`, the inhibition in test [1] was 9%; in test [2] it was 22.8%; in [3] it was 15.1%; in test [4], 33.1%; in [5] it was 59.9%; in test [6], -4.5%. Moreover, the inhibition in test [7] is 46.6%; in [8] it was -7.9%; in test [9] it was 28.6%; in test [10], 6.3%.

A word on the inhibition: it is the relative decrease from the control value, in per cent.
